{
  "source": "paper PMC3701955",
  "about": "(Bioorganic & medicinal chemistry, 2012)",
  "key": {"[1]": {"assay_type": "in vivo", "details": "female Sprague–Dawley rats, iv; for Biodistribution of radioactivity in brain region, Amygdala / Biodistribution of radioactivity in brain region, Basal Hypothalamus / Biodistribution of radioactivity in brain region, Cerebellum / Biodistribution of radioactivity in brain region, Dorsal Striatum / Biodistribution of radioactivity in brain region, Remaining Brain / Biodistribution of radioactivity, Blood / Biodistribution of radioactivity, Heart / Biodistribution of radioactivity, Kidney / Biodistribution of radioactivity, Liver / Biodistribution of radioactivity, Lung / Biodistribution of radioactivity, Muscle / Biodistribution of radioactivity, Uterus / Biodistribution of radioactivity, Brain: mean ± SD; for Biodistribution of radioactivity, Brain: total brain"}, "[2]": {"system": "OTR and V1aR", "test": "Receptor autoradiography with the radioligand on prairie vole brain slices", "assay_type": "binding", "details": "70 pM radioligand", "how_it_was_run": "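Prairie vole brains were cut at 20 μm from prefrontal cortex through nucleus accumbens and ventral pallidum, stored at −80 °C, and thawed. Sections were dipped in 0.1% paraformaldehyde/PBS pH 7.4 and rinsed in 50 mM Tris pH 7.4. They were incubated 1 h with 70 pM radioiodinated test compound without competitor, then washed in 50 mM Tris + 2% MgCl2 pH 7.4, air-dried, and exposed to film 72 h. Six animals per study.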"}},
  "note": "Where two headings read alike, the source gives them in different places.",
  "data": [
    {"smiles": "CS(=O)(=O)N1CCC(Oc2ccc(CC(=O)N3CCC(N4C(=O)CCc5ccccc54)CC3)c(OC/C=C\\[125I])c2)CC1", "note": "[[^125I]2, (Z)-1-(1-(2-(2-(3-[125I] Iodoallyloxy)-4-(1-(methylsulfonyl)piperidin-4-yloxy)phenyl)acetyl)piperidin-4-yl)-3,4-dihydroquinolin-2(1H)-one]", "values": [
      {"measurement": "in vivo stability of the radiolabel (thyroid / bone uptake over time)", "setting": "[1]", "value": "broken down readily in vivo at the iodine position"},
      {"measurement": "Biodistribution of radioactivity in brain region, Amygdala", "setting": "[1]; 15 min", "value": "0.06 ± 0.01", "unit": "%ID/g"},
      {"measurement": "Biodistribution of radioactivity in brain region, Basal Hypothalamus", "setting": "[1]; 15 min", "value": "0.04 ± 0.01", "unit": "%ID/g"},
      {"measurement": "Biodistribution of radioactivity in brain region, Cerebellum", "setting": "[1]; 15 min", "value": "0.03 ± 0.01", "unit": "%ID/g"},
      {"measurement": "Biodistribution of radioactivity in brain region, Dorsal Striatum", "setting": "[1]; 15 min", "value": "0.03 ± 0.01", "unit": "%ID/g"},
      {"measurement": "Biodistribution of radioactivity in brain region, Remaining Brain", "setting": "[1]; 15 min", "value": "0.03 ± 0.01", "unit": "%ID/g"},
      {"measurement": "Biodistribution of radioactivity, Blood", "setting": "[1]; 15 min", "value": "0.22 ± 0.14", "unit": "%ID/g"},
      {"measurement": "Biodistribution of radioactivity, Heart", "setting": "[1]; 15 min", "value": "0.51 ± 0.41", "unit": "%ID/g"},
      {"measurement": "Biodistribution of radioactivity, Kidney", "setting": "[1]; 15 min", "value": "0.38 ± 0.20", "unit": "%ID/g"},
      {"measurement": "Biodistribution of radioactivity, Liver", "setting": "[1]; 15 min", "value": "2.12 ± 1.73", "unit": "%ID/g"},
      {"measurement": "Biodistribution of radioactivity, Lung", "setting": "[1]; 15 min", "value": "1.79 ± 1.78", "unit": "%ID/g"},
      {"measurement": "Biodistribution of radioactivity, Muscle", "setting": "[1]; 15 min", "value": "0.10 ± 0.09", "unit": "%ID/g"},
      {"measurement": "Biodistribution of radioactivity, Uterus", "setting": "[1]; 15 min", "value": "0.22 ± 0.16", "unit": "%ID/g"},
      {"measurement": "Biodistribution of radioactivity, Brain", "setting": "[1]; 15 min", "value": "0.02 ± 0.01", "unit": "%ID/g"},
      {"measurement": "Biodistribution of radioactivity in brain region, Amygdala", "setting": "[1]; 30 min", "value": "0.08 ± 0.06", "unit": "%ID/g"},
      {"measurement": "Biodistribution of radioactivity in brain region, Basal Hypothalamus", "setting": "[1]; 30 min", "value": "0.03 ± 0.01", "unit": "%ID/g"},
      {"measurement": "Biodistribution of radioactivity in brain region, Cerebellum", "setting": "[1]; 30 min", "value": "0.03 ± 0.01", "unit": "%ID/g"},
      {"measurement": "Biodistribution of radioactivity in brain region, Dorsal Striatum", "setting": "[1]; 30 min", "value": "0.03 ± 0.01", "unit": "%ID/g"},
      {"measurement": "Biodistribution of radioactivity in brain region, Remaining Brain", "setting": "[1]; 30 min", "value": "0.02 ± 0.01", "unit": "%ID/g"},
      {"measurement": "Biodistribution of radioactivity, Blood", "setting": "[1]; 30 min", "value": "0.23 ± 0.23", "unit": "%ID/g"},
      {"measurement": "Biodistribution of radioactivity, Heart", "setting": "[1]; 30 min", "value": "0.39 ± 0.38", "unit": "%ID/g"},
      {"measurement": "Biodistribution of radioactivity, Kidney", "setting": "[1]; 30 min", "value": "0.31 ± 0.27", "unit": "%ID/g"},
      {"measurement": "Biodistribution of radioactivity, Liver", "setting": "[1]; 30 min", "value": "1.91 ± 1.88", "unit": "%ID/g"},
      {"measurement": "Biodistribution of radioactivity, Lung", "setting": "[1]; 30 min", "value": "1.02 ± 1.13", "unit": "%ID/g"},
      {"measurement": "Biodistribution of radioactivity, Muscle", "setting": "[1]; 30 min", "value": "0.09 ± 0.08", "unit": "%ID/g"},
      {"measurement": "Biodistribution of radioactivity, Uterus", "setting": "[1]; 30 min", "value": "0.16 ± 0.16", "unit": "%ID/g"},
      {"measurement": "Biodistribution of radioactivity, Brain", "setting": "[1]; 30 min", "value": "0.02 ± 0.01", "unit": "%ID/g"},
      {"measurement": "Biodistribution of radioactivity in brain region, Amygdala", "setting": "[1]; 60 min", "value": "0.06 ± 0.01", "unit": "%ID/g"},
      {"measurement": "Biodistribution of radioactivity in brain region, Basal Hypothalamus", "setting": "[1]; 60 min", "value": "0.03 ± 0.01", "unit": "%ID/g"},
      {"measurement": "Biodistribution of radioactivity in brain region, Cerebellum", "setting": "[1]; 60 min", "value": "0.03 ± 0.01", "unit": "%ID/g"},
      {"measurement": "Biodistribution of radioactivity in brain region, Dorsal Striatum", "setting": "[1]; 60 min", "value": "0.02 ± 0.01", "unit": "%ID/g"},
      {"measurement": "Biodistribution of radioactivity in brain region, Remaining Brain", "setting": "[1]; 60 min", "value": "0.02 ± 0.01", "unit": "%ID/g"},
      {"measurement": "Biodistribution of radioactivity, Heart", "setting": "[1]; 60 min", "value": "0.39 ± 0.12", "unit": "%ID/g"},
      {"measurement": "Biodistribution of radioactivity, Kidney", "setting": "[1]; 60 min", "value": "0.46 ± 0.04", "unit": "%ID/g"},
      {"measurement": "Biodistribution of radioactivity, Liver", "setting": "[1]; 60 min", "value": "3.01 ± 0.50", "unit": "%ID/g"},
      {"measurement": "Biodistribution of radioactivity, Lung", "setting": "[1]; 60 min", "value": "0.66 ± 0.32", "unit": "%ID/g"},
      {"measurement": "Biodistribution of radioactivity, Muscle", "setting": "[1]; 60 min", "value": "0.15 ± 0.03", "unit": "%ID/g"},
      {"measurement": "Biodistribution of radioactivity, Uterus", "setting": "[1]; 60 min", "value": "0.31 ± 0.08", "unit": "%ID/g"},
      {"measurement": "Biodistribution of radioactivity, Brain", "setting": "[1]; 60 min", "value": "0.02 ± 0.01", "unit": "%ID/g"},
      {"measurement": "Biodistribution of radioactivity in brain region, Basal Hypothalamus", "setting": "[1]; 120 min", "value": "0.04 ± 0.01", "unit": "%ID/g"},
      {"measurement": "Biodistribution of radioactivity in brain region, Cerebellum", "setting": "[1]; 120 min", "value": "0.03 ± 0.01", "unit": "%ID/g"},
      {"measurement": "Biodistribution of radioactivity in brain region, Dorsal Striatum", "setting": "[1]; 120 min", "value": "0.02 ± 0.01", "unit": "%ID/g"},
      {"measurement": "Biodistribution of radioactivity in brain region, Remaining Brain", "setting": "[1]; 120 min", "value": "0.02 ± 0.01", "unit": "%ID/g"},
      {"measurement": "Biodistribution of radioactivity, Blood", "setting": "[1]; 120 min", "value": "0.31 ± 0.17", "unit": "%ID/g"},
      {"measurement": "Biodistribution of radioactivity, Kidney", "setting": "[1]; 120 min", "value": "0.29 ± 0.15", "unit": "%ID/g"},
      {"measurement": "Biodistribution of radioactivity, Liver", "setting": "[1]; 120 min", "value": "1.91 ± 1.02", "unit": "%ID/g"},
      {"measurement": "Biodistribution of radioactivity, Lung", "setting": "[1]; 120 min", "value": "0.41 ± 0.27", "unit": "%ID/g"},
      {"measurement": "Biodistribution of radioactivity, Muscle", "setting": "[1]; 120 min", "value": "0.10 ± 0.05", "unit": "%ID/g"},
      {"measurement": "Biodistribution of radioactivity, Uterus", "setting": "[1]; 120 min", "value": "0.22 ± 0.13", "unit": "%ID/g"},
      {"measurement": "Biodistribution of radioactivity, Brain", "setting": "[1]; 120 min", "value": "0.02 ± 0.01", "unit": "%ID/g"},
      {"measurement": "autoradiographic binding to brain regions", "setting": "[2]", "value": "bind to receptors in the NAcc and VP"}
    ]}
  ]
}
